Measured values: ChEMBL document CHEMBL5058577, “EUbOPEN Chemogenomics Library 2 (Multiplex)” (2022)

System: Fibroblast
Test: Multiplex assay against human fibroblast
Assay type: toxicity, cell-based
Method in brief: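 Live cells were stained at seeding with Hoechst33342, BioTracker Green Microtubule Cytoskeleton Dye, MitoTracker Red and Annexin V Alexa Fluor 680. Following compound addition, they were imaged on a CQ1 microscope at 37°C and 5% CO2 and gated by CellPathfinder machine learning into Hoechst high-intensity objects or normal cells, with normal cells split into healthy, pyknosed or fragmented nuclei and pyknosed cells into mitotic or apoptotic. Tubulin, mitochondrial-mass and membrane-permeability phenotypes are per cents of healthy-nucleus cells.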

[1] = 12 h, 1 µM, compound concentration 1 uM, replicate 1
[2] = 12 h, 1 µM, compound concentration 1 uM, replicate 2
[3] = 12 h, 10 µM, compound concentration 10 uM, replicate 1
[4] = 12 h, 10 µM, compound concentration 10 uM, replicate 2
[5] = 24 h, 1 µM, compound concentration 1 uM, replicate 1
[6] = 24 h, 1 µM, compound concentration 1 uM, replicate 2
[7] = 24 h, 10 µM, compound concentration 10 uM, replicate 1
[8] = 24 h, 10 µM, compound concentration 10 uM, replicate 2
[9] = 48 h, 1 µM, compound concentration 1 uM, replicate 1
[10] = 48 h, 1 µM, compound concentration 1 uM, replicate 2
[11] = 48 h, 10 µM, compound concentration 10 uM, replicate 1
[12] = 48 h, 10 µM, compound concentration 10 uM, replicate 2

COc1c(C)cc(NC(=O)c2nn(Cc3ccc(F)cc3)c3c2CN(C(=O)c2ccc[nH]2)C[C@]3(C)C(N)=O)cc1C
Population Apoptotic (%) [1]: 42%
Population Fragmented Nuclei (%) [1]: 21%
Population Healthy Nuclei (%) [1]: 58%
Population Hoechst High Intensity Objects (%) [1]: 2%
Population Membrane Permeable-Phenotype (%) [1]: 1%
Population Mitochondria Different-Phenotype (%) [1]: 18%
Population Mitotic Cells (%) [1]: 57%
Population Normal (%) [1]: 97%
Population Pyknosed Nuclei (%) [1]: 20%
Population Tubulin-Different-Phenotype (%) [1]: 64%
Total Cell Count [1]: 95
Population Apoptotic (%) [2]: 46%
Population Fragmented Nuclei (%) [2]: 16%
Population Healthy Nuclei (%) [2]: 51%
Population Hoechst High Intensity Objects (%) [2]: 3%
Population Membrane Permeable-Phenotype (%) [2]: 6%
Population Mitochondria Different-Phenotype (%) [2]: 11%
Population Mitotic Cells (%) [2]: 53%
Population Normal (%) [2]: 96%
Population Pyknosed Nuclei (%) [2]: 31%
Population Tubulin-Different-Phenotype (%) [2]: 72%
Total Cell Count [2]: 86
Population Apoptotic (%) [3]: 47%
Population Fragmented Nuclei (%) [3]: 12%
Population Healthy Nuclei (%) [3]: 58%
Population Hoechst High Intensity Objects (%) [3]: 1%
Population Membrane Permeable-Phenotype (%) [3]: 0%
Population Mitochondria Different-Phenotype (%) [3]: 25%
Population Mitotic Cells (%) [3]: 52%
Population Normal (%) [3]: 98%
Population Pyknosed Nuclei (%) [3]: 29%
Population Tubulin-Different-Phenotype (%) [3]: 90%
Total Cell Count [3]: 166
Population Apoptotic (%) [4]: 52%
Population Fragmented Nuclei (%) [4]: 29%
Population Healthy Nuclei (%) [4]: 38%
Population Hoechst High Intensity Objects (%) [4]: 2%
Population Membrane Permeable-Phenotype (%) [4]: 6%
Population Mitochondria Different-Phenotype (%) [4]: 30%
Population Mitotic Cells (%) [4]: 47%
Population Normal (%) [4]: 97%
Population Pyknosed Nuclei (%) [4]: 32%
Total Cell Count [4]: 115
Population Apoptotic (%) [5]: 66%
Population Fragmented Nuclei (%) [5]: 25%
Population Healthy Nuclei (%) [5]: 61%
Population Hoechst High Intensity Objects (%) [5]: 3%
Population Membrane Permeable-Phenotype (%) [5]: 1%
Population Mitochondria Different-Phenotype (%) [5]: 17%
Population Mitotic Cells (%) [5]: 33%
Population Normal (%) [5]: 96%
Population Pyknosed Nuclei (%) [5]: 12%
Population Tubulin-Different-Phenotype (%) [5]: 45%
Total Cell Count [5]: 96
Population Apoptotic (%) [6]: 48%
Population Fragmented Nuclei (%) [6]: 31%
Population Healthy Nuclei (%) [6]: 38%
Population Hoechst High Intensity Objects (%) [6]: 6%
Population Membrane Permeable-Phenotype (%) [6]: 8%
Population Mitotic Cells (%) [6]: 51%
Population Normal (%) [6]: 93%
Population Pyknosed Nuclei (%) [6]: 30%
Population Tubulin-Different-Phenotype (%) [6]: 67%
Total Cell Count [6]: 95
Population Apoptotic (%) [7]: 65%
Population Fragmented Nuclei (%) [7]: 14%
Population Healthy Nuclei (%) [7]: 64%
Population Hoechst High Intensity Objects (%) [7]: 3%
Population Membrane Permeable-Phenotype (%) [7]: 0%
Population Mitochondria Different-Phenotype (%) [7]: 47%
Population Mitotic Cells (%) [7]: 34%
Population Normal (%) [7]: 96%
Population Pyknosed Nuclei (%) [7]: 20%
Population Tubulin-Different-Phenotype (%) [7]: 90%
Total Cell Count [7]: 159
Population Apoptotic (%) [8]: 43%
Population Fragmented Nuclei (%) [8]: 30%
Population Healthy Nuclei (%) [8]: 47%
Population Hoechst High Intensity Objects (%) [8]: 4%
Population Membrane Permeable-Phenotype (%) [8]: 8%
Population Mitochondria Different-Phenotype (%) [8]: 26%
Population Mitotic Cells (%) [8]: 56%
Population Normal (%) [8]: 95%
Population Pyknosed Nuclei (%) [8]: 21%
Population Tubulin-Different-Phenotype (%) [8]: 82%
Total Cell Count [8]: 110
Population Apoptotic (%) [9]: 87%
Population Fragmented Nuclei (%) [9]: 29%
Population Healthy Nuclei (%) [9]: 61%
Population Hoechst High Intensity Objects (%) [9]: 7%
Population Membrane Permeable-Phenotype (%) [9]: 0%
Population Mitochondria Different-Phenotype (%) [9]: 10%
Population Mitotic Cells (%) [9]: 12%
Population Normal (%) [9]: 92%
Population Pyknosed Nuclei (%) [9]: 8%
Population Tubulin-Different-Phenotype (%) [9]: 45%
Total Cell Count [9]: 99
Population Apoptotic (%) [10]: 70%
Population Fragmented Nuclei (%) [10]: 34%
Population Healthy Nuclei (%) [10]: 45%
Population Hoechst High Intensity Objects (%) [10]: 5%
Population Membrane Permeable-Phenotype (%) [10]: 10%
Population Mitotic Cells (%) [10]: 29%
Population Normal (%) [10]: 94%
Population Pyknosed Nuclei (%) [10]: 19%
Population Tubulin-Different-Phenotype (%) [10]: 69%
Total Cell Count [10]: 91
Population Apoptotic (%) [11]: 60%
Population Fragmented Nuclei (%) [11]: 22%
Population Healthy Nuclei (%) [11]: 60%
Population Hoechst High Intensity Objects (%) [11]: 4%
Population Membrane Permeable-Phenotype (%) [11]: 0%
Population Mitochondria Different-Phenotype (%) [11]: 54%
Population Mitotic Cells (%) [11]: 39%
Population Normal (%) [11]: 95%
Population Pyknosed Nuclei (%) [11]: 17%
Population Tubulin-Different-Phenotype (%) [11]: 92%
Total Cell Count [11]: 166
Population Apoptotic (%) [12]: 77%
Population Fragmented Nuclei (%) [12]: 41%
Population Healthy Nuclei (%) [12]: 51%
Population Hoechst High Intensity Objects (%) [12]: 2%
Population Membrane Permeable-Phenotype (%) [12]: 3%
Population Mitochondria Different-Phenotype (%) [12]: 16%
Population Mitotic Cells (%) [12]: 22%
Population Normal (%) [12]: 97%
Population Pyknosed Nuclei (%) [12]: 7%
Population Tubulin-Different-Phenotype (%) [12]: 75%
Total Cell Count [12]: 122
